Laboratory results from ChEMBL document CHEMBL1152649, “Synthesis, cytotoxicity and human telomerase inhibition activities of a series of 1,2-heteroannelated anthraquinones and anthra[1,2-d]imidazole-6,11-dione homologues” (2009).
Activity calls are given as the source filed them. No cut-off for these calls is given here.

Tests used:
T47D = assay: Antiproliferative activity against human T47D cells assessed as cell growth at 10 uM; assay type: functional; settings: read-out: Activity
Method in brief: (§1)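 NCI 60 cell line panel, single dose (10^-5 M), run per the Developmental Therapeutics Program protocol (one dose mean graph). Each result is the growth percentage of treated cells relative to untreated control cells.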

SK-MEL-5 = assay: Antiproliferative activity against human SK-MEL-5 cells assessed as cell growth at 10 uM; assay type: functional; settings: read-out: Activity
Method in brief: (§2)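 NCI 60 cell line panel, single-dose screen (10^-5 M) run by the developmental therapeutics program protocol. Results are given as growth percent of treated cells relative to untreated control cells for each line.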

LOX IMVI = assay: Antiproliferative activity against human LOXIMVI cells assessed as cell growth at 10 uM; assay type: functional; settings: read-out: Activity; method in brief: as §2
UO-31 = assay: Antiproliferative activity against human UO31 cells assessed as cell growth at 10 uM; assay type: functional; settings: read-out: Activity; method in brief: as §1
NCI-H23 = assay: Antiproliferative activity against human NCI-H23 cells assessed as cell growth at 10 uM; assay type: functional; settings: read-out: Activity; method in brief: as §2
HOP-92 = assay: Antiproliferative activity against human HOP92 cells assessed as cell growth at 10 uM; assay type: functional; settings: read-out: Activity; method in brief: as §2
COLO 205 = assay: Antiproliferative activity against human COLO205 cells assessed as cell growth at 10 uM; assay type: functional; settings: read-out: Activity; method in brief: as §2
MOLT-4 = assay: Antiproliferative activity against human MOLT4 cells assessed as cell growth at 10 uM; assay type: functional; settings: read-out: Activity; method in brief: as §2
CAKI-1 = assay: Antiproliferative activity against human Caki1 cells assessed as cell growth at 10 uM; assay type: functional; settings: read-out: Activity; method in brief: as §2
[1] = Cytotoxicity against human H1299 cells at 100 uM after 48 hrs by MTT assay; assay type: functional; settings: NCI-H1299, 48 h
Method in brief: (§3)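 H1299 non-small cell lung cancer cells were grown in RPMI 1640 with 10% FBS, penicillin and streptomycin at 37 °C under 5% CO2. About 2 × 10³ cells per well were seeded and left 24 h. Compounds were dissolved fresh in DMSO, diluted into complete medium and applied for 48 h. MTT was then added for 4 h at 37 °C, followed by lysis buffer (20% SDS, 50% DMF) for 16 h, and absorbance was read at 550 nm.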

U-251 = assay: Antiproliferative activity against human U251 cells assessed as cell growth at 10 uM; assay type: functional; settings: read-out: Activity; method in brief: as §1
SF-295 = assay: Antiproliferative activity against human SF295 cells assessed as cell growth at 10 uM; assay type: functional; settings: read-out: Activity; method in brief: as §2
HT-29 = assay: Antiproliferative activity against human HT-29 cells assessed as cell growth at 10 uM; assay type: functional; settings: read-out: Activity; method in brief: as §2
SK-OV-3 = assay: Antiproliferative activity against human SKOV3 cells assessed as cell growth at 10 uM; assay type: functional; settings: read-out: Activity; method in brief: as §2
[2] = Antiproliferative activity against human RPMI8266 cells assessed as cell growth at 10 uM; assay type: functional; settings: read-out: Activity; method in brief: as §2
MCF7 = assay: Antiproliferative activity against human MCF7 cells assessed as cell growth at 10 uM; assay type: functional; settings: read-out: Activity; method in brief: as §2
ACHN = assay: Antiproliferative activity against human ACHN cells assessed as cell growth at 10 uM; assay type: functional; settings: read-out: Activity; method in brief: as §2
MDA-MB-435 = assay: Antiproliferative activity against human MDA-MB-435 cells assessed as cell growth at 10 uM; assay type: functional; settings: read-out: Activity; method in brief: as §2
NCI-H460 = assay: Antiproliferative activity against human NCI-H460 cells assessed as cell growth at 10 uM; assay type: functional; settings: read-out: Activity; method in brief: as §2
HCC 2998 = assay: Antiproliferative activity against human HCC2998 cells assessed as cell growth at 10 uM; assay type: functional; settings: read-out: Activity; method in brief: as §2
NCI-H522 = assay: Antiproliferative activity against human NCI-H522 cells assessed as cell growth at 10 uM; assay type: functional; settings: read-out: Activity; method in brief: as §2
HCT-116 = assay: Antiproliferative activity against human HCT116 cells assessed as cell growth at 10 uM; assay type: functional; settings: read-out: Activity; method in brief: as §2
OVCAR-8 = assay: Antiproliferative activity against human OVCAR8 cells assessed as cell growth at 10 uM; assay type: functional; settings: read-out: Activity; method in brief: as §2
[3] = target: Telomerase reverse transcriptase (Homo sapiens) (UniProt O14746); assay: Inhibition of TERT in human H1299 cells assessed as residual transcriptional activity at 10 uM after 24 hrs by SEAP reporter gene assay; values are per cent of control
SR = assay: Antiproliferative activity against human SR cells assessed as cell growth at 10 uM; assay type: functional; settings: read-out: Activity; method in brief: as §1
NCI-H226 = assay: Antiproliferative activity against human NCI-H226 cells assessed as cell growth at 10 uM; assay type: functional; settings: read-out: Activity; method in brief: as §2
[4] = Cytotoxicity against human H1299 cells at 10 uM after 48 hrs by MTT assay; assay type: functional; settings: NCI-H1299, 48 h; method in brief: as §3
SK-MEL-2 = assay: Antiproliferative activity against human SK-MEL-2 cells assessed as cell growth at 10 uM; assay type: functional; settings: read-out: Activity; method in brief: as §2
DU-145 = assay: Antiproliferative activity against human DU145 cells assessed as cell growth at 10 uM; assay type: functional; settings: read-out: Activity; method in brief: as §2
SN12C = assay: Antiproliferative activity against human SN12C cells assessed as cell growth at 10 uM; assay type: functional; settings: read-out: Activity; method in brief: as §2
NCI-H322M = assay: Antiproliferative activity against human NCI-H322M cells assessed as cell growth at 10 uM; assay type: functional; settings: read-out: Activity; method in brief: as §2
UACC-62 = assay: Antiproliferative activity against human UACC62 cells assessed as cell growth at 10 uM; assay type: functional; settings: read-out: Activity; method in brief: as §1
HL-60(TB) = assay: Antiproliferative activity against human HL-60(TB) cells assessed as cell growth at 10 uM; assay type: functional; settings: read-out: Activity
Method in brief: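 NCI Developmental Therapeutics Program 60-cell-line one-dose screen at 10^-5 M. Readout is growth percentage of treated cells relative to untreated control cells.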

SW-620 = assay: Antiproliferative activity against human SW620 cells assessed as cell growth at 10 uM; assay type: functional; settings: read-out: Activity; method in brief: as §1
NCI/ADR-RES = assay: Antiproliferative activity against human NCI/ADR-RES cells assessed as cell growth at 10 uM; assay type: functional; settings: read-out: Activity; method in brief: as §2
SNB-75 = assay: Antiproliferative activity against human SNB75 cells assessed as cell growth at 10 uM; assay type: functional; settings: read-out: Activity; method in brief: as §1
K562 = assay: Antiproliferative activity against human K562 cells assessed as cell growth at 10 uM; assay type: functional; settings: read-out: Activity; method in brief: as §2
MDA-MB-231 = assay: Antiproliferative activity against human MDA-MB-231 cells assessed as cell growth at 10 uM; assay type: functional; settings: read-out: Activity; method in brief: as §2
[5] = target: Telomerase reverse transcriptase (Homo sapiens) (UniProt O14746); assay: Inhibition of TERT in human H1299 cells assessed as residual transcriptional activity at 1 uM after 24 hrs by SEAP reporter gene assay; values are per cent of control
EKVX = assay: Antiproliferative activity against human EKVX cells assessed as cell growth at 10 uM; assay type: functional; settings: read-out: Activity; method in brief: as §2
SF-539 = assay: Antiproliferative activity against human SF539 cells assessed as cell growth at 10 uM; assay type: functional; settings: read-out: Activity; method in brief: as §2
SF-268 = assay: Antiproliferative activity against human SF268 cells assessed as cell growth at 10 uM; assay type: functional; settings: read-out: Activity; method in brief: as §2
[6] = target: Telomerase reverse transcriptase (Homo sapiens) (UniProt O14746); assay: Inhibition of telomerase in human H1299 cells up to 100 uM by TRAP assay; assay type: cell-based
Method in brief: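 PCR-based telomeric repeat amplification protocol (TRAP). The telomerase source was total lysate of H1299 lung cancer cells, with protein measured against BSA standards. Controls were extract without inhibitor and RNase A-treated extract.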

OVCAR-5 = assay: Antiproliferative activity against human OVCAR5 cells assessed as cell growth at 10 uM; assay type: functional; settings: read-out: Activity; method in brief: as §2

Telomerase reverse transcriptase (Homo sapiens), sequence (O14746 whole entry): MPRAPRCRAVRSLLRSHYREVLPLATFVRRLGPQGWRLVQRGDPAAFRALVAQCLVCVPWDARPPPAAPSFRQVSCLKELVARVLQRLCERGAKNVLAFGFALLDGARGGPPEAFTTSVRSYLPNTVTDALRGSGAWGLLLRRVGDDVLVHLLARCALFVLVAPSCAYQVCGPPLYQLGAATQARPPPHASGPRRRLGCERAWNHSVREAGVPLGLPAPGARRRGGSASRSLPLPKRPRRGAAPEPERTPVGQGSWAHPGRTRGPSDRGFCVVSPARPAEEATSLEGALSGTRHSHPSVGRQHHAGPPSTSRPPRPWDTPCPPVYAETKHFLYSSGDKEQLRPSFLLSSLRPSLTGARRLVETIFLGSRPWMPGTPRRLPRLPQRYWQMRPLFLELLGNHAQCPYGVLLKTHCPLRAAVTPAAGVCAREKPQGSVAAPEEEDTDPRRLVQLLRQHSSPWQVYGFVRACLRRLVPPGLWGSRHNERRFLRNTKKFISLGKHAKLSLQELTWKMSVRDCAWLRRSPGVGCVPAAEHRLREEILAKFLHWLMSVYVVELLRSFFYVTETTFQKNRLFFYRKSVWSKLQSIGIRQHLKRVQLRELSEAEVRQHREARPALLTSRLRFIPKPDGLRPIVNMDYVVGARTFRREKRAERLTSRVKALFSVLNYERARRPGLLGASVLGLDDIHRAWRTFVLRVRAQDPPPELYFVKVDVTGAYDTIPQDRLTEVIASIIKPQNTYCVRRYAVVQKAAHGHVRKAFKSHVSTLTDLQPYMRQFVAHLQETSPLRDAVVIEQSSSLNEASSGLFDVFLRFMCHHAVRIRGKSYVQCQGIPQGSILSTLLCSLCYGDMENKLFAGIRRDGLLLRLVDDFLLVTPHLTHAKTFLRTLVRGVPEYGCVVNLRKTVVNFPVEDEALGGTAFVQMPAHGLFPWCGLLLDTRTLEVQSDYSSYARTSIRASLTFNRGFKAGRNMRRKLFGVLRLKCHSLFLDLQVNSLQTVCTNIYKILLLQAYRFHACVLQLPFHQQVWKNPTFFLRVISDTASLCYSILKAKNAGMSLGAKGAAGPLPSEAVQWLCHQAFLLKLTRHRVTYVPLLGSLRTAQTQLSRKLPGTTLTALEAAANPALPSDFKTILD

## Cc1ccc(-c2nc3ccc4c(c3[nH]2)C(=O)c2ccccc2C4=O)cc1
T47D
  growth at 10 µM: 76%
SK-MEL-5
  growth at 10 µM: 88%
LOX IMVI
  growth at 10 µM: 104%
UO-31
  growth at 10 µM: 75.2%
NCI-H23
  growth at 10 µM: 98.8%
HOP-92
  growth at 10 µM: 77.3%
COLO 205
  growth at 10 µM: 108%
MOLT-4
  growth at 10 µM: 106%
CAKI-1
  growth at 10 µM: 110%
[1]
  viability at 100 µM: 16%
U-251
  growth at 10 µM: 104%
SF-295
  growth at 10 µM: 94.2%
HT-29
  growth at 10 µM: 106%
SK-OV-3
  growth at 10 µM: 84.5%
[2]
  growth at 10 µM: 91.5%
MCF7
  growth at 10 µM: 41.9%
ACHN
  growth at 10 µM: 101%
MDA-MB-435
  growth at 10 µM: 105%
NCI-H460
  growth at 10 µM: 93.6%
HCC 2998
  growth at 10 µM: 104%
NCI-H522
  growth at 10 µM: 84.7%
HCT-116
  growth at 10 µM: 99.8%
OVCAR-8
  growth at 10 µM: 96.4%
[3]
  residual activity: 82%
SR
  growth at 10 µM: 114%
NCI-H226
  growth at 10 µM: 101%
[4]
  viability at 10 µM: 72%
SK-MEL-2
  growth at 10 µM: 79.6%
DU-145
  growth at 10 µM: 98.8%
SN12C
  growth at 10 µM: 103%
NCI-H322M
  growth at 10 µM: 84.6%
UACC-62
  growth at 10 µM: 90%
HL-60(TB)
  growth at 10 µM: 125%
SW-620
  growth at 10 µM: 113%
NCI/ADR-RES
  growth at 10 µM: 104%
SNB-75
  growth at 10 µM: 107%
K562
  growth at 10 µM: 102%
MDA-MB-231
  growth at 10 µM: 97.6%
[5]
  residual activity: 86%
EKVX
  growth at 10 µM: 91.2%
SF-539
  growth at 10 µM: 91.7%
SF-268
  growth at 10 µM: 106%
[6]
  inhibition: inactive
OVCAR-5
  growth at 10 µM: 106%

## O=C1c2ccccc2C(=O)c2c1ccc1nc(-c3ccccc3)[nH]c21
T47D
  growth at 10 µM: 65.1%
SK-MEL-5
  growth at 10 µM: 65.2%
LOX IMVI
  growth at 10 µM: 79.7%
UO-31
  growth at 10 µM: 57.6%
NCI-H23
  growth at 10 µM: 91.7%
HOP-92
  growth at 10 µM: 50.7%
COLO 205
  growth at 10 µM: 92%
MOLT-4
  growth at 10 µM: 88.3%
CAKI-1
  growth at 10 µM: 51.9%
[1]
  viability at 100 µM: 34%
U-251
  growth at 10 µM: 97.1%
SF-295
  growth at 10 µM: 73.6%
HT-29
  growth at 10 µM: 83.2%
SK-OV-3
  growth at 10 µM: 115%
[2]
  growth at 10 µM: 61.1%
MCF7
  growth at 10 µM: 51.8%
ACHN
  growth at 10 µM: 71.9%
MDA-MB-435
  growth at 10 µM: 101%
NCI-H460
  growth at 10 µM: 86.2%
HCC 2998
  growth at 10 µM: 105%
NCI-H522
  growth at 10 µM: 80.4%
HCT-116
  growth at 10 µM: 82.4%
OVCAR-8
  growth at 10 µM: 91%
[3]
  residual activity: 78%
SR
  growth at 10 µM: 95.5%
NCI-H226
  growth at 10 µM: 80.5%
[4]
  viability at 10 µM: 72%
SK-MEL-2
  growth at 10 µM: 62.6%
DU-145
  growth at 10 µM: 84.3%
SN12C
  growth at 10 µM: 87.5%
NCI-H322M
  growth at 10 µM: 77.4%
UACC-62
  growth at 10 µM: 70.4%
HL-60(TB)
  growth at 10 µM: 99%
SW-620
  growth at 10 µM: 82.8%
NCI/ADR-RES
  growth at 10 µM: 90.2%
SNB-75
  growth at 10 µM: 75.1%
K562
  growth at 10 µM: 76%
MDA-MB-231
  growth at 10 µM: 81.4%
[5]
  residual activity: 81%
EKVX
  growth at 10 µM: 77.1%
SF-539
  growth at 10 µM: 96.2%
SF-268
  growth at 10 µM: 91.9%
[6]
  inhibition: inactive
OVCAR-5
  growth at 10 µM: 109%
